For experiment [1], the target named is Sigma non-opioid intracellular receptor 1 (Rattus norvegicus, UniProt Q9R0C9). As to the kind of experiment: Displacement of (+)-[3H]pentazocine from sigma 1 receptor in rat brain membranes by competitive binding assay. In kind it is cell membranes. In short, it runs like this: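 Sigma-1 competition binding used rat brain membranes as receptor material with (+)-[3H]pentazocine as radioligand. Ki was derived by Cheng–Prusoff from at least three independent experiments, each in triplicate, and is reported as mean ± SD.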

The nature of experiment [2]: Displacement of [3H]ditolylguanidine from sigma 2 receptor in rat liver membrane by competitive binding assay. In kind it is cell membranes. In short, it runs like this: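 Sigma-2 competition binding used rat liver membranes with [3H]ditolylguanidine as radioligand. 10 µM dextrallorphan was present to mask sigma-1 sites. Ki was derived by Cheng–Prusoff from at least three independent experiments, each in triplicate, and is reported as mean ± SD.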

Chain of Sigma non-opioid intracellular receptor 1 (Q9R0C9 whole entry): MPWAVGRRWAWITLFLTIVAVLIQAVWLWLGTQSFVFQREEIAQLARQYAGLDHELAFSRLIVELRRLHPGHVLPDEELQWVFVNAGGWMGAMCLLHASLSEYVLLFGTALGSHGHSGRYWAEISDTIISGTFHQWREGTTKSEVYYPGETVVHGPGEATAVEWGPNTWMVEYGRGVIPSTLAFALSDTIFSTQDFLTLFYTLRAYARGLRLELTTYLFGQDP

`Fc1ccc(CN2CCN(Cc3ccc4c(c3)OCO4)CC2)cc1`: the Ki in experiment [1] came out at 0.85 nM; in experiment [2], 52.2 nM.
As for `Brc1ccc(CN2CCN(Cc3ccc4c(c3)OCO4)CC2)cc1`, the inhibition constant Ki in experiment [1] came out at 0.78 nM; in experiment [2] it was 40.5 nM.
The like results for `Ic1ccc(CN2CCN(Cc3ccc4c(c3)OCO4)CC2)cc1` were, in that order, 0.8 nM and 61.1 nM.
